# From ChEMBL document CHEMBL5712908, “A genome-wide RNAi screen reveals essential therapeutic targets of breast cancer stem cells” (2019)
# Activity calls are given as the source filed them. The calls are words filed in the database; no cut-off is given here.
# Tests used:
# [1] = tested on: Breast cancer cell line; assay: Synergistic antitumor activity against human CRCM434 negative breast cancer cells orthotopically xenografted in NSG mouse model of PDX assessed as reduction in tumor volume at 50 mg/kg, ip 5 out of 7 for 2 weeks cotreated with salinomycin; format: functional, organism-based
# Outline: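 Orthotopic PDX in NSG mice, 100,000 cells per fat pad, two pads per mouse; treatment from ~80 mm³ tumours with salinomycin i.p. 3 mg/kg daily 14 days, JQ1 i.p. 50 mg/kg 5 of 7 days for 2 weeks, or combination, against placebo DMSO/HPCD 10% (1:9). Tumour growth monitored; n = 10 tumours per group.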
# [2] = tested on: SUM-159-PT; assay: Anticancer activity against human SUM159 cells assessed as effect on RFP+/BFP+ cell ratio upto 100 uM after 72 hrs by ALDEFLUOR staining based flow cytometric analysis; format: functional
# [3] = tested on: Breast cancer cell line; assay: Antitumor activity against human CRCM434 negative breast cancer cells orthotopically xenografted in NSG mouse model of PDX assessed as reduction ALDHbr cells at 50 mg/kg, ip 5 out of 7 for 2 weeks by LSR2 cytometer analysis; format: functional, organism-based
# Outline: (§1)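 Chemo-naïve triple-negative PDX cells injected at 100,000 per fat pad, two fat pads per NSG mouse. At ~80 mm³ tumours, mice received i.p. 3 mg/kg daily for 14 days or 50 mg/kg 5 of 7 days for 2 weeks; placebo was DMSO/HPCD 10% (1:9). Five mice (10 tumours) per group. Tumour growth monitored; after 2 weeks tumours dissociated, mouse cells excluded via anti-H2Kd, ALDHbr measured by ALDEFLUOR flow cytometry and normalised to vehicle.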
# [4] = Antitumor activity against human S68 cells assessed as K-score by measuring ALDHbr cells by LSR2 cytometer; format: functional
# Outline: (§2)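 Cell lines exposed for 72 h in adherent culture to a range of concentrations centred on the MTS-derived IC50. ALDHbr proportion measured by ALDEFLUOR flow cytometry (LSR2). K-score is the linear regression coefficient, on log10-transformed doses, between the untreated condition and the dose predicted to give a 50% decrease or increase in ALDHbr proportion versus control.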
# [5] = tested on: SUM-159-PT; assay: Antitumor activity against human SUM159 cells assessed as K-score by measuring ALDHbr cells by LSR2 cytometer; format: functional; outline: as §2
# [6] = tested on: Breast cancer cell line; assay: Antitumor activity against human CRCM494 negative breast cancer cells orthotopically xenografted in NSG mouse model of PDX assessed as reduction ALDHbr cells at 50 mg/kg, ip 5 out of 7 for 2 weeks by LSR2 cytometer analysis; format: functional, organism-based; outline: as §1
# [7] = tested on: Breast cancer cell line; assay: Synergistic antitumor activity against human CRCM404 negative breast cancer cells orthotopically xenografted in NSG mouse model of PDX assessed as reduction ALDHbr cells at 50 mg/kg, ip 5 out of 7 for 2 weeks cotreated with salinomycin by LSR2 cytometer analysis; format: functional
# [8] = tested on: Breast cancer cell line; assay: Antitumor activity against human reimplanted CRCM494 negative breast cancer cells orthotopically xenografted in NSG mouse model of PDX assessed as reduction tumor volume at 50 mg/kg, ip 5 out of 7 for 2 weeks by limiting dilation analysis; format: functional, organism-based
# Outline: (§3)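 After 2 weeks of i.p. treatment (3 mg/kg daily or 50 mg/kg 5 of 7 days), dissociated PDX tumour cells reimplanted into secondary NSG mice at 50, 500 or 5,000 cells. A mouse counted as tumour-bearing once a tumour reached 10 mm. bCSC frequency per 10,000 cells estimated by ELDA; pairwise chi-square test.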
# [9] = tested on: Breast cancer cell line; assay: Synergistic antitumor activity against human CRCM434 negative breast cancer cells xenografted in NSG mouse model of PDX assessed as reduction metastasis formation in liver at 50 mg/kg, ip 5 out of 7 for 2 weeks cotreated with salinomycin; format: functional, organism-based
# Outline: (§4)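 Luciferase-expressing PDX cells sorted H2Kd⁻ and viable, 100,000 in 100 μl PBS injected in NSG tail vein. From the next day, salinomycin 3 mg/kg i.p. daily and/or JQ1 50 mg/kg i.p. 5 of 7 days for 2 weeks. Lungs and liver imaged by bioluminescence after i.p. luciferin 30 mg/kg; normalised photon flux; 10 mice/group; Wilcoxon test.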
# [10] = tested on: SUM149PT; assay: Anticancer activity against human SUM149 cells assessed as ALDHbr cells at 1 mM by LSR2 cytometer (reference value: 4.8%); format: functional; parameters: dose or concentration left out as unconfirmed
# [11] = tested on: Breast cancer cell line; assay: Synergistic antitumor activity against human CRCM404 negative breast cancer cells xenografted in NSG mouse model of PDX assessed as reduction metastasis formation in lung at 50 mg/kg, ip 5 out of 7 for 2 weeks cotreated with salinomycin; format: functional, organism-based; outline: as §4
# [12] = tested on: SUM-159-PT; assay: Synergistic anticancer activity against human SUM159 cells at 500 nM incubated for 72 hrs in presence of salinomycin by ALDEFLUOR staining based flow cytometric analysis; format: functional, cell-based
# [13] = tested on: SUM-159-PT; assay: Synergistic anticancer activity against human SUM159 cells assessed as decrease in primary tumor sphere formation at 62 nM incubated for 72 hrs in presence of salinomycin by Extreme limiting dilution analysis; format: functional
# Outline: (§5)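 72 h adherent pretreatment (Sal/JQ1 62 nM/62 nM; docetaxel added at 2 nM where used), then single cells plated in ultra-low attachment 96-well plates in serum-free mammary epithelium basal medium at 25/10/5/3/2/1 cells/well (18–36 wells/condition). Wells with ≥1 sphere after 10 days scored positive; sphere-forming frequency by ELDA. Secondary spheres from dissociated primary spheres. n = 4; pairwise chi-square.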
# [14] = tested on: Breast cancer cell line; assay: Antitumor activity against human CRCM404 negative breast cancer cells orthotopically xenografted in NSG mouse model of PDX assessed as reduction ALDHbr cells at 50 mg/kg, ip 5 out of 7 for 2 weeks by LSR2 cytometer analysis; format: functional, organism-based; outline: as §1
# [15] = tested on: Breast cancer cell line; assay: Antitumor activity against human CRCM494 negative breast cancer cells orthotopically xenografted in NSG mouse model of PDX assessed as reduction in tumor volume at 50 mg/kg, ip 5 out of 7 for 2 weeks; format: functional, organism-based; outline: as §1
# [16] = tested on: Breast cancer cell line; assay: Antitumor activity against human reimplanted CRCM434 negative breast cancer cells orthotopically xenografted in NSG mouse model of PDX assessed as reduction tumor volume at 50 mg/kg, ip 5 out of 7 for 2 weeks by limiting dilation analysis; format: functional, organism-based; outline: as §3
# [17] = tested on: SUM149PT; assay: Anticancer activity against human SUM149 cells assessed as ALDHbr cells at 10 uM by LSR2 cytometer (reference value: 4.8%); format: functional
# [18] = tested on: SUM-159-PT; assay: Induction of apoptosis in human SUM159 cells expressing ALDH upto 100 uM incubated for 72 hrs by ALDEFLUOR/YO-PRO-3/ Hoechst 33342 staining based high content imaging microscopic analysis; format: functional, cell-based
# Outline: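 SUM159 at 3,000 cells/well on collagen plates, dosed at 6, 24 and 48 h post-seeding; 0.1% DMSO negative control, cisplatin positive control. At 72 h stained 30 min at 37°C with ALDEFLUOR, YO-PRO-3 and Hoechst 33342, then imaged ice-cold. YO-PRO-3-positive nuclei (above untreated signal) counted over total cells, per ALDHbr/ALDH- subpopulation; n = 6.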
# [19] = tested on: Breast cancer cell line; assay: Synergistic antitumor activity against human CRCM434 negative breast cancer cells xenografted in NSG mouse model of PDX assessed as reduction metastasis formation in lung at 50 mg/kg, ip 5 out of 7 for 2 weeks cotreated with salinomycin; format: functional, organism-based; outline: as §4
# [20] = tested on: SUM149PT; assay: Synergistic anticancer activity against human SUM149 cells assessed as decrease in docetaxel induced primary tumor sphere formation at 62 nM incubated for 72 hrs in presence of salinomycin by Extreme limiting dilution analysis; format: functional, cell-based; outline: as §5
compound,measurement,setting,value
Cc1sc2c(c1C)C(c1ccc(Cl)cc1)=N[C@@H](CC(=O)OC(C)(C)C)c1nnc(C)n1-2,Activity,[1],Active
same,Activity,[2],inactive
same,Activity,[3],Active
same,Activity,[4],-0.15
same,Activity,[5],-0.2
same,Activity,[6],Active
same,fold change (FC),[7],2
same,Activity,[8],Active
same,Activity,[9],Active
same,Activity,[10],1.2%
same,Activity,[11],Active
same,Activity,[12],inactive
same,fold change (FC),[13],2.4
same,Activity,[14],Active
same,Activity,[15],Active
same,Activity,[16],Active
same,Activity,[17],5.1%
same,Activity,[18],Active
same,Activity,[19],Active
same,Activity,[20],Active
